Measurements: ChEMBL document CHEMBL3779834, “Prenylated Acylphloroglucinols with Leishmanicidal Activity from the Fern Elaphoglossum lindbergii” (J Nat Prod, 2016)

Legend:
Leishmania braziliensis = assay: Leshmanicidal activity against promastigote stage of Leishmania braziliensis strand M2904 C192 RJA after 72 hrs by XTT-based microplate reader analysis; assay type: functional, organism-based
Summary of the method: (§1)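 Log-phase promastigotes, grown at 26 °C in Schneider's insect medium (pH 6.8) with 10% heat-inactivated FBS, seeded at 1 × 10^6 parasites/mL. Test substances in DMSO at 0.75−100 μg/mL, 72 h at 26 °C. XTT (1 mg/mL) with PMS (0.06 mg/mL) added, further 4 h at 26 °C, OD read at 450 nm. DMSO 1% negative, amphotericin B 0.5 μg/mL positive control. IC50 = 50% viability decrease, mean ± standard error.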

Leishmania amazonensis = assay: Leshmanicidal activity against promastigote stage of Leishmania amazonensis clone 1 AML MHOM/BR/76/LTB-012 after 72 hrs by XTT-based microplate reader analysis; assay type: functional, organism-based; conditions: clone 1 AML MHOM/BR/76/LTB-012, 72 h; summary of the method: as §1

| SMILES | IC50 (Leishmania braziliensis) | IC50 (Leishmania amazonensis) |
| --- | --- | --- |
| CCCCCC(=O)C1=C(O)[C@@](C)(CC=C(C)C)C(O)=C(Cc2c(O)c(CC=C(C)C)c(OC)c(C(=O)CCCCC)c2O)C1=O | 66.5 µM | 151 µM |
| CCCC(=O)C1=C(O)[C@@](C)(CC=C(C)C)C(O)=C(Cc2c(O)c3c(c(C(=O)CCC)c2O)OC(C)(C)C=C3)C1=O | 13.6 µM | 16.3 µM |
| CCCCCC(=O)C1=C(O)[C@@](C)(CC=C(C)C)C(O)=C(Cc2c(O)c3c(c(C(=O)CCC)c2O)OC(C)(C)C=C3)C1=O | 29.9 µM | 52.4 µM |
| CCCCCC(=O)C1=C(O)[C@@](C)(CC=C(C)C)C(O)=C(Cc2c(O)c(CC3=C(O)[C@](C)(CC=C(C)C)C(O)=C(C(=O)CCCCC)C3=O)c(O)c(C(=O)CCC)c2O)C1=O | > 100 µg/mL | > 100 µg/mL |
| CCCCCC(=O)c1c(O)c(CC2=C(O)[C@](C)(CC=C(C)C)C(O)=C(C(=O)CCC)C2=O)c(O)c(CC2=C(O)[C@](C)(CC=C(C)C)C(O)=C(C(=O)CCC)C2=O)c1O | 87.7 µM | > 100 µg/mL |
| C[C@@H]1[C@H](O)[C@@H](C)/C=C/C=C/C=C/C=C/C=C/C=C/C=C/[C@H](O[C@@H]2O[C@H](C)[C@@H](O)[C@H](N)[C@@H]2O)C[C@@H]2O[C@](O)(C[C@@H](O)C[C@@H](O)[C@H](O)CC[C@@H](O)C[C@@H](O)CC(=O)O[C@H]1C)C[C@H](O)[C@H]2C(=O)O [AMPHOTERICIN B] | 0.12 µM | 0.11 µM |
